Results from ChEMBL document CHEMBL1255475, “Mutant prevention concentrations of four carbapenems against gram-negative rods” (2010).
Converted amounts (≈) assume the structure as drawn.

Legend:
Assay type in all cases: functional
Acinetobacter baumannii [1] = test: Antibacterial activity against Acinetobacter baumannii A890 assessed as mutant prevention concentration after overnight incubation
Klebsiella pneumoniae [2] = test: Antibacterial activity against beta-lactamase-positive ESBL-negative Klebsiella pneumoniae E474 incubated up to 7 days by agar dilution method; details: E474, 168 h
Pseudomonas aeruginosa [3] = test: Antibacterial activity against Pseudomonas aeruginosa P358 assessed as mutant prevention concentration after overnight incubation
Klebsiella pneumoniae [4] = test: Antibacterial activity against beta-lactamase-positive ESBL-negative Klebsiella pneumoniae E509 assessed as mutant prevention concentration after overnight incubation
Method in brief: (§1)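 Overnight growth on blood trypticase soy agar (35°C, air) was resuspended in 0.9% saline and counted on drug-free Mueller-Hinton agar. […] Colonies were retested by agar dilution to confirm mutants. MPC was the lowest concentration preventing resistant-mutant growth.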

Escherichia coli [5] = test: Antibacterial activity against beta-lactamase-negative Escherichia coli E348 assessed as mutant prevention concentration after overnight incubation
Pseudomonas aeruginosa [6] = test: Antibacterial activity against Pseudomonas aeruginosa P376 assessed as mutant prevention concentration after overnight incubation
Pseudomonas aeruginosa [7] = test: Antibacterial activity against Pseudomonas aeruginosa P353 assessed as mutant prevention concentration after overnight incubation
Klebsiella pneumoniae [8] = test: Antibacterial activity against beta-lactamase-positive ESBL-positive Klebsiella pneumoniae E478 incubated up to 7 days by agar dilution method; details: E478, 168 h
Pseudomonas aeruginosa [9] = test: Antibacterial activity against Pseudomonas aeruginosa P332 assessed as mutant prevention concentration after overnight incubation
Escherichia coli [10] = test: Antibacterial activity against beta-lactamase-negative Escherichia coli E348 incubated up to 7 days by agar dilution method; details: E348, 168 h
Escherichia coli [11] = test: Antibacterial activity against beta-lactamase-positive ESBL-positive Escherichia coli E450 assessed as mutant prevention concentration after overnight incubation; method in brief: as §1
Pseudomonas aeruginosa [12] = test: Antibacterial activity against Pseudomonas aeruginosa P328 assessed as mutant prevention concentration after overnight incubation
Klebsiella pneumoniae [13] = test: Antibacterial activity against beta-lactamase-negative Klebsiella pneumoniae E419 assessed as mutant prevention concentration after overnight incubation; method in brief: as §1
Pseudomonas aeruginosa [14] = test: Antibacterial activity against Pseudomonas aeruginosa P363 assessed as mutant prevention concentration after overnight incubation
Escherichia coli [15] = test: Antibacterial activity against beta-lactamase-positive ESBL-negative Escherichia coli E437 assessed as mutant prevention concentration after overnight incubation; method in brief: as §1
Escherichia coli [16] = test: Antibacterial activity against beta-lactamase-negative Escherichia coli E408 assessed as mutant prevention concentration after overnight incubation
Klebsiella pneumoniae [17] = test: Antibacterial activity against beta-lactamase-negative Klebsiella pneumoniae E362 incubated up to 7 days by agar dilution method; details: E362, 168 h
Klebsiella pneumoniae [18] = test: Antibacterial activity against beta-lactamase-positive ESBL-negative Klebsiella pneumoniae E474 assessed as mutant prevention concentration after overnight incubation; method in brief: as §1
Klebsiella pneumoniae [19] = test: Antibacterial activity against beta-lactamase-negative Klebsiella pneumoniae E420 incubated up to 7 days by agar dilution method; details: E420, 168 h
Method in brief: (§2)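 MIC by CLSI agar dilution, with quality-control strains in each run. Beta-lactamase status was set by 30 μg cefazolin Kirby-Bauer disk diffusion. ESBL status was set by cefotaxime and ceftazidime disks (30 μg) with and without clavulanic acid (10 μg).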

Klebsiella pneumoniae [20] = test: Antibacterial activity against beta-lactamase-negative Klebsiella pneumoniae E359 incubated up to 7 days by agar dilution method; details: E359, 168 h
Klebsiella pneumoniae [21] = test: Antibacterial activity against beta-lactamase-negative Klebsiella pneumoniae E418 incubated up to 7 days by agar dilution method; details: E418, 168 h
Escherichia coli [22] = test: Antibacterial activity against beta-lactamase-negative Escherichia coli E425 assessed as mutant prevention concentration after overnight incubation
Klebsiella pneumoniae [23] = test: Antibacterial activity against beta-lactamase-positive ESBL-positive Klebsiella pneumoniae E476 incubated up to 7 days by agar dilution method; details: E476, 168 h
Klebsiella pneumoniae [24] = test: Antibacterial activity against beta-lactamase-positive ESBL-negative Klebsiella pneumoniae E511 incubated up to 7 days by agar dilution method; details: E511, 168 h
Klebsiella pneumoniae [25] = test: Antibacterial activity against beta-lactamase-negative Klebsiella pneumoniae E359 assessed as mutant prevention concentration after overnight incubation
Escherichia coli [26] = test: Antibacterial activity against beta-lactamase-positive ESBL-negative Escherichia coli E412 incubated up to 7 days by agar dilution method; details: E412, 168 h; method in brief: as §2
Escherichia coli [27] = test: Antibacterial activity against beta-lactamase-positive ESBL-negative Escherichia coli E483 […] by agar dilution method
Escherichia coli [28] = test: Antibacterial activity against beta-lactamase-negative Escherichia coli E350 […] by agar dilution method
Klebsiella pneumoniae [29] = test: Antibacterial activity against beta-lactamase-negative Klebsiella pneumoniae E360 incubated up to 7 days by agar dilution method; details: E360, 168 h
Klebsiella pneumoniae [30] = test: Antibacterial activity against beta-lactamase-positive ESBL-negative Klebsiella pneumoniae E511 assessed as mutant prevention concentration after overnight incubation; method in brief: as §1
Escherichia coli [31] = test: Antibacterial activity against beta-lactamase-positive ESBL-negative Escherichia coli E412 assessed as mutant prevention concentration after overnight incubation; method in brief: as §1
Escherichia coli [32] = test: Antibacterial activity against beta-lactamase-positive ESBL-negative Escherichia coli E483 assessed as mutant prevention concentration after overnight incubation; method in brief: as §1
Escherichia coli [33] = test: Antibacterial activity against beta-lactamase-positive ESBL-positive Escherichia coli E451 incubated up to 7 days by agar dilution method; details: E451, 168 h; method in brief: as §2
Escherichia coli [34] = test: Antibacterial activity against beta-lactamase-negative Escherichia coli E409 […] by agar dilution method
Klebsiella pneumoniae [35] = test: Antibacterial activity against beta-lactamase-positive ESBL-negative Klebsiella pneumoniae E480 incubated up to 7 days by agar dilution method; details: E480, 168 h
Acinetobacter baumannii [36] = test: Antibacterial activity against Acinetobacter baumannii A849 assessed as mutant prevention concentration after overnight incubation
Acinetobacter baumannii [37] = test: Antibacterial activity against Acinetobacter baumannii A928 assessed as mutant prevention concentration after overnight incubation
Klebsiella pneumoniae [38] = test: Antibacterial activity against beta-lactamase-negative Klebsiella pneumoniae E357 incubated up to 7 days by agar dilution method; details: E357, 168 h
Klebsiella pneumoniae [39] = test: Antibacterial activity against beta-lactamase-positive ESBL-positive Klebsiella pneumoniae E478 assessed as mutant prevention concentration after overnight incubation; method in brief: as §1
Klebsiella pneumoniae [40] = test: Antibacterial activity against beta-lactamase-positive ESBL-negative Klebsiella pneumoniae E480 assessed as mutant prevention concentration after overnight incubation; method in brief: as §1
Escherichia coli [41] = test: Antibacterial activity against beta-lactamase-positive ESBL-negative Escherichia coli E415 incubated up to 7 days by agar dilution method; details: E415, 168 h; method in brief: as §2
Acinetobacter baumannii [42] = test: Antibacterial activity against Acinetobacter baumannii A908 assessed as mutant prevention concentration after overnight incubation
Escherichia coli [43] = test: Antibacterial activity against beta-lactamase-negative Escherichia coli E346 assessed as mutant prevention concentration after overnight incubation
Escherichia coli [44] = test: Antibacterial activity against beta-lactamase-positive ESBL-positive Escherichia coli E446 incubated up to 7 days by agar dilution method; details: E446, 168 h; method in brief: as §2
Pseudomonas aeruginosa [45] = test: Antibacterial activity against Pseudomonas aeruginosa P335 assessed as mutant prevention concentration after overnight incubation
Escherichia coli [46] = test: Antibacterial activity against beta-lactamase-positive ESBL-positive Escherichia coli E460 assessed as mutant prevention concentration after overnight incubation; method in brief: as §1

C[C@@H](O)[C@H]1C(=O)N2C(C(=O)O)=C(S[C@@H]3CN[C@H](C(=O)N(C)C)C3)[C@H](C)[C@H]12 [MEROPENEM]
MPC (Acinetobacter baumannii [1]): 1 µg/mL | MIC (Klebsiella pneumoniae [2]): 4 µg/mL (≈ 10.4 µM) | MPC (Pseudomonas aeruginosa [3]): 32 µg/mL | MPC (Klebsiella pneumoniae [4]): >64 µg/mL | MPC (Escherichia coli [5]): 0.06 µg/mL | MPC (Pseudomonas aeruginosa [6]): 16 µg/mL | MPC (Pseudomonas aeruginosa [7]): 8 µg/mL | MIC (Klebsiella pneumoniae [8]): 2 µg/mL (≈ 5.22 µM) | MPC (Pseudomonas aeruginosa [9]): 32 µg/mL | MIC (Escherichia coli [10]): 0.03 µg/mL (≈ 0.0782 µM) | MPC (Escherichia coli [11]): 0.06 µg/mL | MPC (Pseudomonas aeruginosa [12]): 16 µg/mL | MPC (Klebsiella pneumoniae [13]): 0.125 µg/mL | MPC (Pseudomonas aeruginosa [14]): >8 µg/mL | MPC (Escherichia coli [15]): 0.125 µg/mL | MPC (Escherichia coli [16]): 0.06 µg/mL | MIC (Klebsiella pneumoniae [17]): 0.06 µg/mL (≈ 0.156 µM) | MPC (Klebsiella pneumoniae [18]): 16 µg/mL | MIC (Klebsiella pneumoniae [19]): 0.03 µg/mL (≈ 0.0782 µM) | MIC (Klebsiella pneumoniae [20]): 0.06 µg/mL (≈ 0.156 µM) | MIC (Klebsiella pneumoniae [21]): 0.06 µg/mL (≈ 0.156 µM) | MPC (Escherichia coli [22]): 0.06 µg/mL | MIC (Klebsiella pneumoniae [23]): 4 µg/mL (≈ 10.4 µM) | MIC (Klebsiella pneumoniae [24]): 4 µg/mL (≈ 10.4 µM) | MPC (Klebsiella pneumoniae [25]): 0.125 µg/mL | MIC (Escherichia coli [26]): 0.06 µg/mL (≈ 0.156 µM) | MIC (Escherichia coli [27]): 0.5 µg/mL (≈ 1.3 µM) | MIC (Escherichia coli [28]): 0.03 µg/mL (≈ 0.0782 µM) | MIC (Klebsiella pneumoniae [29]): 0.03 µg/mL (≈ 0.0782 µM) | MPC (Klebsiella pneumoniae [30]): 64 µg/mL | MPC (Escherichia coli [31]): 0.25 µg/mL | MPC (Escherichia coli [32]): 4 µg/mL | MIC (Escherichia coli [33]): 0.03 µg/mL (≈ 0.0782 µM) | MIC (Escherichia coli [34]): 0.03 µg/mL (≈ 0.0782 µM) | MIC (Klebsiella pneumoniae [35]): 2 µg/mL (≈ 5.22 µM) | MPC (Acinetobacter baumannii [36]): 32 µg/mL | MPC (Acinetobacter baumannii [37]): 4 µg/mL | MIC (Klebsiella pneumoniae [38]): 0.03 µg/mL (≈ 0.0782 µM) | MPC (Klebsiella pneumoniae [39]): 8 µg/mL | MPC (Klebsiella pneumoniae [40]): 16 µg/mL | MIC (Escherichia coli [41]): 0.06 µg/mL (≈ 0.156 µM) | MPC (Acinetobacter baumannii [42]): 4 µg/mL | MPC (Escherichia coli [43]): 0.06 µg/mL | MIC (Escherichia coli [44]): 0.03 µg/mL (≈ 0.0782 µM) | MPC (Pseudomonas aeruginosa [45]): 32 µg/mL | MPC (Escherichia coli [46]): 0.06 µg/mL

C[C@@H](O)[C@H]1C(=O)N2C(C(=O)O)=C(S[C@@H]3CN[C@H](CNS(N)(=O)=O)C3)[C@H](C)[C@H]12 [DORIPENEM]
MPC (Acinetobacter baumannii [1]): 1 µg/mL | MIC (Klebsiella pneumoniae [2]): 2 µg/mL (≈ 4.76 µM) | MPC (Pseudomonas aeruginosa [3]): 64 µg/mL | MPC (Klebsiella pneumoniae [4]): >64 µg/mL | MPC (Escherichia coli [5]): 0.06 µg/mL | MPC (Pseudomonas aeruginosa [6]): 16 µg/mL | MPC (Pseudomonas aeruginosa [7]): 2 µg/mL | MIC (Klebsiella pneumoniae [8]): 2 µg/mL (≈ 4.76 µM) | MPC (Pseudomonas aeruginosa [9]): >4 µg/mL | MIC (Escherichia coli [10]): 0.03 µg/mL (≈ 0.0713 µM) | MPC (Escherichia coli [11]): 0.125 µg/mL | MPC (Pseudomonas aeruginosa [12]): 4 µg/mL | MPC (Klebsiella pneumoniae [13]): 0.25 µg/mL | MPC (Pseudomonas aeruginosa [14]): 4 µg/mL | MPC (Escherichia coli [15]): 0.125 µg/mL | MPC (Escherichia coli [16]): 0.06 µg/mL | MIC (Klebsiella pneumoniae [17]): 0.06 µg/mL (≈ 0.143 µM) | MPC (Klebsiella pneumoniae [18]): 32 µg/mL | MIC (Klebsiella pneumoniae [19]): 0.06 µg/mL (≈ 0.143 µM) | MIC (Klebsiella pneumoniae [20]): 0.06 µg/mL (≈ 0.143 µM) | MIC (Klebsiella pneumoniae [21]): 0.125 µg/mL (≈ 0.297 µM) | MPC (Escherichia coli [22]): 0.06 µg/mL | MIC (Klebsiella pneumoniae [23]): 2 µg/mL (≈ 4.76 µM) | MIC (Klebsiella pneumoniae [24]): 2 µg/mL (≈ 4.76 µM) | MPC (Klebsiella pneumoniae [25]): 0.125 µg/mL | MIC (Escherichia coli [26]): 0.03 µg/mL (≈ 0.0713 µM) | MIC (Escherichia coli [27]): 0.25 µg/mL (≈ 0.595 µM) | MIC (Escherichia coli [28]): 0.06 µg/mL (≈ 0.143 µM) | MIC (Klebsiella pneumoniae [29]): 0.06 µg/mL (≈ 0.143 µM) | MPC (Klebsiella pneumoniae [30]): >64 µg/mL | MPC (Escherichia coli [31]): 0.125 µg/mL | MPC (Escherichia coli [32]): 2 µg/mL | MIC (Escherichia coli [33]): 0.03 µg/mL (≈ 0.0713 µM) | MIC (Escherichia coli [34]): 0.03 µg/mL (≈ 0.0713 µM) | MIC (Klebsiella pneumoniae [35]): 2 µg/mL (≈ 4.76 µM) | MPC (Acinetobacter baumannii [36]): 16 µg/mL | MPC (Acinetobacter baumannii [37]): 1 µg/mL | MIC (Klebsiella pneumoniae [38]): 0.06 µg/mL (≈ 0.143 µM) | MPC (Klebsiella pneumoniae [39]): >64 µg/mL | MPC (Klebsiella pneumoniae [40]): 8 µg/mL | MIC (Escherichia coli [41]): 0.03 µg/mL (≈ 0.0713 µM) | MPC (Acinetobacter baumannii [42]): 1 µg/mL | MPC (Escherichia coli [43]): 0.06 µg/mL | MIC (Escherichia coli [44]): 0.06 µg/mL (≈ 0.143 µM) | MPC (Pseudomonas aeruginosa [45]): 16 µg/mL | MPC (Escherichia coli [46]): 0.125 µg/mL
